Common to all, as to assay type: ADME
The target in data set [1] is T1, UDP-glucuronosyltransferase 2B7 (Homo sapiens, UniProt P16662).
T1 sequence (P16662 whole entry): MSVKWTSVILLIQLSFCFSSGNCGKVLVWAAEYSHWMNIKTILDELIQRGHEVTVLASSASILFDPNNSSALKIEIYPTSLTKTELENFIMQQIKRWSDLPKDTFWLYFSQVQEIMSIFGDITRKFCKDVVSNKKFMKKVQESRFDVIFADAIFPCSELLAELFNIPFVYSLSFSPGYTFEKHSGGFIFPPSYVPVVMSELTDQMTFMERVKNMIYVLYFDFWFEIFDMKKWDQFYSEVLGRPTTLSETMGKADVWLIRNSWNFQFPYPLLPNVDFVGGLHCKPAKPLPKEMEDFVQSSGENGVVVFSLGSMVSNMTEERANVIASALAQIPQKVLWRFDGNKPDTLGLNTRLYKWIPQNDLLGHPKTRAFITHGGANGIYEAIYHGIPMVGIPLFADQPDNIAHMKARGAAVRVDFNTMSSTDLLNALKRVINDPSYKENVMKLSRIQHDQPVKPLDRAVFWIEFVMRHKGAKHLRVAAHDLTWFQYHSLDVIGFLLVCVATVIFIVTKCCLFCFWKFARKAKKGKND
Briefly: Activity of human UGT2B7 expressed in microsomes isolated from baculovirus infected insect cell assessed as enzyme-mediated 2-hydroxy-3-(4-((6-methoxy-1-methyl-1H-benzo[d]imidazol-2-yl)methoxy)phenyl)propanamide formation at 20 uM after 4 hrs by radio-HPLC/LC-MS/MS analysis in presence of NADPH-generating system and NADPH-generating system/SAM in presence of UDPGA and UDPGA/SAM.

Another data set deals with Cytochrome P450 2D6 (Homo sapiens, UniProt P10635). Briefly: Activity of human CYP2D6 expressed in microsomes isolated from baculovirus infected insect cell assessed as enzyme-mediated 2-amino-3-((1-carboxy-2-(4-((6-methoxy-1-methyl-1H-benzo[d]imidazol-2-yl)methoxy)phenyl)ethyl)disulfanyl)propanoic acid formation at 20 uM after 2 hrs by radio-HPLC/LC-MS/MS analysis. Put shortly: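 Baculovirus-insect-cell microsomes expressing the human CYP (1 mg/ml protein) were incubated with [14C]rivoglitazone (20 μM) in 50 mM potassium phosphate (pH 7.4) or 100 mM Tris-HCl (pH 7.5) with an NADPH-generating system (2 mM NADP+, 20 mM glucose 6-phosphate, 2 units/ml G6PDH, 10 mM MgCl2) for 2 h at 37°C. Insect-cell control supersomes served as the control. Reactions were stopped with acetonitrile, and the concentrated supernatants were analysed by radio-HPLC, LC-MS and LC-MS/MS.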
Cytochrome P450 2D6, sequence (P10635 whole entry): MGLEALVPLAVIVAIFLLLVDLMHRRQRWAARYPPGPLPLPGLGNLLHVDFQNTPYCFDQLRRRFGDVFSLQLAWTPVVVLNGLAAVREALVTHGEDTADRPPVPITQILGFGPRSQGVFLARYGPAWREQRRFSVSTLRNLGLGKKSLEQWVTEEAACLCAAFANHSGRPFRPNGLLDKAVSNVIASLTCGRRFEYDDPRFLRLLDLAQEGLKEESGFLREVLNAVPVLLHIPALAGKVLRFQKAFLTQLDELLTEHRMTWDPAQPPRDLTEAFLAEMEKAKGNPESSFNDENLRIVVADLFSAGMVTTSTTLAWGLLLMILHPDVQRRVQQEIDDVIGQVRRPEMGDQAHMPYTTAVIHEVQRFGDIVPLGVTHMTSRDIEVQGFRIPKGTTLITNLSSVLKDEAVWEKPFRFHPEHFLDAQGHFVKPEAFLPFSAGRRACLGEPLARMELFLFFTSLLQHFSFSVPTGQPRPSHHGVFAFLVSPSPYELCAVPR

In another data set the target is Cytochrome P450 3A4 (Homo sapiens, UniProt P08684). Put plainly: Activity of human CYP3A4 expressed in microsomes isolated from baculovirus infected insect cell assessed as enzyme-mediated 5-(4-((6-hydroxy-1-methyl-1H-benzo[d]imidazol-2-yl)methoxy)benzyl)thiazolidine-2,4-dione formation at 20 uM after 2 hrs by radio-HPLC/LC-MS/MS analysis in presence of NADPH-generating system and NADPH-generating system/SAM.
Cytochrome P450 3A4, sequence (P08684 whole entry): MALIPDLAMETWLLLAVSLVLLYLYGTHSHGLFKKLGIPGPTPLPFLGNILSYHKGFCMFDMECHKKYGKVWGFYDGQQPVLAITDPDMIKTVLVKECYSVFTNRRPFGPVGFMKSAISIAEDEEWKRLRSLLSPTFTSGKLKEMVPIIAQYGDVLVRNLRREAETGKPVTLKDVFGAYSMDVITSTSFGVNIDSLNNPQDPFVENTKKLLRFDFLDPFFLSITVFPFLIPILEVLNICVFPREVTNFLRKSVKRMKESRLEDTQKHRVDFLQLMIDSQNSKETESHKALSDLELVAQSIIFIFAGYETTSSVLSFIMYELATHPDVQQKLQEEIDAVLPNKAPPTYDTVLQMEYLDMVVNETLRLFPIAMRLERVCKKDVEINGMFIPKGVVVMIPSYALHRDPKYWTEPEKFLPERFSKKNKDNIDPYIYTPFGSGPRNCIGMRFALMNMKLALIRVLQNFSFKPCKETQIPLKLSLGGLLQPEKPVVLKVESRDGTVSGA

The target of data set [2] is T2, UDP-glucuronosyltransferase 1A3 (Homo sapiens, UniProt P35503).
T2 sequence (P35503 whole entry): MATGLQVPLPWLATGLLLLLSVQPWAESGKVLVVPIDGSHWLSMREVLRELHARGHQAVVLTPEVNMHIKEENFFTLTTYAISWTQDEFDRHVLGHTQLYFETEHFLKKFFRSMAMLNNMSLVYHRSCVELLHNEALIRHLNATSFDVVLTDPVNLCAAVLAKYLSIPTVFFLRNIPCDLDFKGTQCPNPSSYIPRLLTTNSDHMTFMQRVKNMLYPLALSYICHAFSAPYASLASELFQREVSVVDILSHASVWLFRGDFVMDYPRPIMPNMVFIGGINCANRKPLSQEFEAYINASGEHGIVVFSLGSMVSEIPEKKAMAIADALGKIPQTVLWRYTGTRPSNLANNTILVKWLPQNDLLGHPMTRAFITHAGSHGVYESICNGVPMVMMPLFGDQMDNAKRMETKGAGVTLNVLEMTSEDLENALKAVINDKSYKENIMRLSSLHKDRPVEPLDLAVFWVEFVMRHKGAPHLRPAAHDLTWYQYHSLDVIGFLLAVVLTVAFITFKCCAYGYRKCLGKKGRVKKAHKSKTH
Put plainly: Activity of human UGT1A3 expressed in microsomes isolated from baculovirus infected insect cell assessed as enzyme-mediated 2-mercapto-3-(4-((6-methoxy-1-methyl-1H-benzo[d]imidazol-2-yl)methoxy)phenyl)propanoic acid formation at 20 uM after 4 hrs by radio-HPLC/LC-MS/MS analysis in presence of UDPGA, UDPGA/SAM and NADPH-generating system in presence of UDPGA and UDPGA/SAM. The essentials:
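Alamethicin (50 μg/mg protein, 15 min on ice) pretreated expressed human UGT microsomes (1 mg/ml protein) from baculovirus-infected insect cells. Incubation with [¹⁴C]rivoglitazone (20 μM) in 100 mM Tris-HCl (pH 7.5) with 10 mM MgCl₂, started by 5 mM UDPGA, 4 h at 37°C with shaking. UGT insect-cell control supersomes were run alongside. Acetonitrile stop, concentrated supernatant analysed by radio-HPLC, LC-MS and LC-MS/MS.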

The target of a further data set is Cytochrome P450 2C19 (Homo sapiens, UniProt P33261). Briefly: Activity of human CYP2C19 expressed in microsomes isolated from baculovirus infected insect cell assessed as enzyme-mediated 5-(4-((6-hydroxy-1-methyl-1H-benzo[d]imidazol-2-yl)methoxy)benzyl)thiazolidine-2,4-dione formation at 20 uM after 2 hrs by radio-HPLC/LC-MS/MS analysis in presence of NADPH-generating system and NADPH-generating system/SAM. The essentials: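 Baculovirus/insect-cell microsomes expressing single human CYPs, 1 mg/ml protein, with 50 mM potassium phosphate (pH 7.4) or 100 mM Tris-HCl (pH 7.5). NADPH-generating system: 2 mM NADP⁺, 20 mM glucose 6-phosphate, 2 units/ml G6PDH, 10 mM MgCl₂. [¹⁴C]rivoglitazone at 20 μM, 2 h at 37°C with shaking. Control used insect-cell control supersomes. Stopped with acetonitrile; supernatant concentrated under nitrogen; metabolites analysed by radio-HPLC, LC-MS and LC-MS/MS.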
Cytochrome P450 2C19, sequence (P33261 whole entry): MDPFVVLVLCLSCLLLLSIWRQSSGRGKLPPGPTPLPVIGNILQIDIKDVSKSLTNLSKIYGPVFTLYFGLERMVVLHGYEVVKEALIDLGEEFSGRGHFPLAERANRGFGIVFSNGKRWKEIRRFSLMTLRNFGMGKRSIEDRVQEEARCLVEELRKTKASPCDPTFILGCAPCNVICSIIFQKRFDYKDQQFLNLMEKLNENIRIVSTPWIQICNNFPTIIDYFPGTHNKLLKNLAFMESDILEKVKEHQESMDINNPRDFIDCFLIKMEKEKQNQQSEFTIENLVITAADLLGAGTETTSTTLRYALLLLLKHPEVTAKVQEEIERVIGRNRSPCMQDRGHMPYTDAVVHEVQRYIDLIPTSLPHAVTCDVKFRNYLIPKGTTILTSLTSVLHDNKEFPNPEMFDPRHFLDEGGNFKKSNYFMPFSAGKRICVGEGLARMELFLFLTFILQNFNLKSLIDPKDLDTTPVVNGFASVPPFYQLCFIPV

A further data set deals with Cytochrome P450 3A5 (Homo sapiens, UniProt P20815). Put plainly: Activity of human CYP3A5 expressed in microsomes isolated from baculovirus infected insect cell assessed as enzyme-mediated 2-mercapto-3-(4-((6-methoxy-1-methyl-1H-benzo[d]imidazol-2-yl)methoxy)phenyl)propanamide formation at 20 uM after 2 hrs by radio-HPLC/LC-MS/MS analysis in presence of NADPH-generating system and NADPH-generating system/SAM. The essentials: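 cDNA-expressed human CYP3A5 in baculovirus-insect-cell microsomes (1 mg/ml protein) was incubated with [¹⁴C]rivoglitazone (20 μM) in 50 mM potassium phosphate (pH 7.4) or 100 mM Tris-HCl (pH 7.5). NADPH-generating system: 2 mM NADP⁺, 20 mM glucose 6-phosphate, 2 units/ml G6PDH, 10 mM MgCl₂. Incubation ran 2 h at 37°C with shaking; insect-cell control supersomes served as control. Acetonitrile stop, supernatant concentrated, then radio-HPLC, LC-MS and LC-MS/MS.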
Cytochrome P450 3A5, sequence (P20815 whole entry): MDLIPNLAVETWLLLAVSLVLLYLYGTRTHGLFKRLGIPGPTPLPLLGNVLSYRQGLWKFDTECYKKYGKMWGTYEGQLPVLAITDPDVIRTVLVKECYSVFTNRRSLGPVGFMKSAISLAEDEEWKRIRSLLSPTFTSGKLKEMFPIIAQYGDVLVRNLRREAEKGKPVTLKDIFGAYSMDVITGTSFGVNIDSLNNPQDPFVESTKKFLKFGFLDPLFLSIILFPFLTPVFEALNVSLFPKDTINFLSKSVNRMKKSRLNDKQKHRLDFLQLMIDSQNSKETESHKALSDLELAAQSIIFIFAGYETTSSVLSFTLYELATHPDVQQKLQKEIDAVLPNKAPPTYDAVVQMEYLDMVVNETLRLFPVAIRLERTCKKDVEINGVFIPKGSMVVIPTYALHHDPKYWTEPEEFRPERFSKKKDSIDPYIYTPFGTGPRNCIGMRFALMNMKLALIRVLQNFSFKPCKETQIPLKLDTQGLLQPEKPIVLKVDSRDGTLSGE

The record followed here is ChEMBL document CHEMBL3526048, “In vitro metabolism of rivoglitazone, a novel peroxisome proliferator-activated receptor γ agonist, in rat, monkey, and human liver microsomes and freshly isolated hepatocytes” (Drug Metab Dispos, 2011).

For the compound `COc1ccc2nc(COc3ccc(C[14CH]4SC(=O)NC4=O)cc3)n(C)c2c1.Cl` (racemic), the Drug metabolism entry is on record as “metabolite_not_detected” in data set [1]; “metabolite_not_detected” at Cytochrome P450 2D6; “metabolite_detected” on Cytochrome P450 3A4; “metabolite_detected” in data set [2]; “metabolite_detected” at Cytochrome P450 2C19; “metabolite_detected” on Cytochrome P450 3A5.
